Measured values taken from paper PMC7115619 (European Journal of Medicinal Chemistry, 2015).
“Also recorded” adds a separate entry of the source.

Assays:
[1] = system: HHV-2; test: Plaque reduction assay, pre- and post-infection treatment, HHV-2; type: cell-based, Human Herpesvirus type 2; settings: Vero, 72 h, read-out: EC50 pre-infection treatment HHV-2
Procedure, shortened: (§1)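 Vero monolayers (2.5 × 10^4 cells/well) received 100 PFU/well (DENV-2 New Guinea or HHV-2 VR-734-G). Pre-infection: virus/test compound mixture for 1 h at 37 °C, then PBS (pH 7.0) wash and CMC overlay. Post-infection: virus 1 h, wash, then compound in CMC. CMC was 2% for DENV-2 (8 days) and 0.75% for HHV-2 (72 h). Formaldehyde/crystal violet stain, plaques counted. EC50 by linear regression; mean of three experiments.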

[2] = system: HHV-1 (CDC Atlanta strain); test: Screening against HHV-1 by end-point titration technique; type: cell-based, Human Herpesvirus type 1; settings: Vero cell line; 10 TCID50; 48 h
Procedure, shortened: (§2)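 Vero cells (2.0 × 10^4 cells/well) were grown to ≥80% monolayer. 10 TCID50 virus was mixed with test compound (6.25–50 μg/mL) in DMEM/2% FBS containing CMC: 1% for HHV-1, 0.5% for HHV-2. Mixture held 15 min at room temperature, then incubated at 37 °C: 48 h (HHV-1) or 72 h (HHV-2). Crystal violet/formaldehyde stain, plaques counted. Titer reduction factor: ≥1 × 10^3 relevant, 1 × 10^2 moderate. Two experiments in quadruplicate.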

[3] = system: DENV-2; test: Plaque reduction assay, pre- and post-infection treatment, DENV-2; type: cell-based, Dengue virus type 2; settings: Dengue virus, DENV2, Vero, 192 h, read-out: EC50 pre-infection treatment DENV-2
Procedure, shortened: as §1

[4] = system: Vero cells; test: MTT cytotoxicity on Vero cells; type: cell-based, Cercopithecus aethiops; settings: read-out: IC50 (μM) 72 h, inhibitory concentration of cell proliferation
[5] = system: HHV-2 (VR-734-G strain); test: Screening against HHV-2 by end-point titration technique; type: cell-based, Human Herpesvirus type 2; settings: Vero cell line; 10 TCID50; 72 h
Procedure, shortened: as §2

| Compound | EC50 [1] [µM] | Rf, reduction factor of the viral titer, HHV-1 [2] | EC50 [3] [µM] | IC50 [4] [µM] | Rf, reduction factor of the viral titer, HHV-2 [5] |
| --- | --- | --- | --- | --- | --- |
| CC(C)c1cc2c(cc1O)[C@@]1(C)CCC[C@@](C)(C=O)[C@@H]1CC2 [Compound 9, 18-oxoferruginol] | > 20.8 | did not show activity; also recorded: did not show reduction of viral titer | > 20.8 |  |  |
| CC(C)c1cc2c(cc1O)[C@@]1(C)CCC[C@@](C)(CN3C(=O)c4ccccc4C3=O)[C@@H]1CC2 [Compound 8] | > 29 |  | > 29 |  |  |
| dextran sulfate [DEX-S] |  |  |  | > 10 |  |
| Nc1nc2c(ncn2COCCO)c(=O)[nH]1 [ACV, acyclovir] |  |  |  |  | 10^3 |
